These results are taken from ChEMBL document CHEMBL1139450, “Synthesis of a novel nitroimidazole-spermidine derivative as a tumor-targeted hypoxia-selective cytotoxin” (2004).

For experiment [1], the system named is V79. As to the kind of experiment: Cytotoxicity of compound was assessed against suspended V79 cells under aerobic conditions in clonogenic assay. It is filed as functional, Cricetulus griseus. The method, boiled down: (§1)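 Clonogenic assay in suspended V79 Chinese hamster lung fibroblasts exposed to drug in air (A) or N2 (H). CT50 is the drug concentration (mM) that cuts clonogenicity to 50% of matched controls; mean ± SEM of 4 determinations. Where used, DFMO was given to exponentially growing monolayers in air for 48 h beforehand. Spermidine was added alongside the drug under the same conditions. Student's t-test was run against matched controls.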

Experiment [2] concerns V79. As to the kind of experiment: Cytotoxicity of compound was assessed against suspended V79 cells under hypoxic conditions in clonogenic assay. Format: functional, Cricetulus griseus. The method, boiled down:
as §1

Experiment [3] deals with V79. As to the kind of experiment: Cytotoxicity of compound was assessed against suspended V79 cells treated with 4 uM spermidine under aerobic conditions in clonogenic assay. Format: functional, Cricetulus griseus. A digest of the protocol: as §1
The nature of experiment [4]: Ratio of CT50 in aerobic condition to CT50 in hypoxic condition when V79 cells were exposed to 4 uM spermidine (CT50A/CT50H). It is filed as functional. The method, boiled down: (§2)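 Ratio of aerobic to hypoxic CT50 (CT50A/CT50H, air vs N2) from clonogenic assays in suspended V79 cells; each CT50 is the mean of 4 determinations. Where used, DFMO pretreatment was given to monolayers in air for 48 h. Spermidine was co-administered with the drug under the same conditions.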

Experiment [5] relates to V79. As to the kind of experiment: Cytotoxicity of compound was assessed against suspended V79 cells exposed to 0.1 mM DFMO and 4 uM spermidine under hypoxic conditions in clonogenic assay. It is filed as functional, Cricetulus griseus. A digest of the protocol:
as §1

Experiment [6] is described as follows: Ratio of CT50 in aerobic condition to CT50 in hypoxic condition when V79 cells were exposed to 4 uM spermidine and 0.1 mM DFMO (CT50A/CT50H). Format: functional. A digest of the protocol: as §2
Experiment [7] deals with V79. As to the kind of experiment: Cytotoxicity of compound was assessed against suspended V79 cells exposed to 0.1 mM DFMO and 4 uM spermidine under aerobic conditions in clonogenic assay. It is filed as functional, Cricetulus griseus. A digest of the protocol: as §1
Experiment [8] relates to V79. The experiment in a line: Cytotoxicity of compound was assessed against suspended V79 cells exposed to 1 mM DFMO for 48 hr under aerobic conditions in clonogenic assay. Format: functional, Cricetulus griseus. The method, boiled down:
as §1

The subject of experiment [9] is V79. As to the kind of experiment: Cytotoxicity of compound was assessed against suspended V79 cells exposed to 1 mM DFMO and 0.5 mM spermidine under aerobic conditions in clonogenic assay. Format: functional, Cricetulus griseus. The method, boiled down:
as §1

Experiment [10] is described as follows: Ratio of CT50 in aerobic condition to CT50 in hypoxic condition (CT50A/CT50H). It is filed as functional. The method, boiled down:
as §2

A short description of experiment [11]: Ratio of CT50 in aerobic condition to CT50 in hypoxic condition when V79 cells were exposed to 1 mM DFMO (CT50A/CT50H). It is filed as functional. The method, boiled down: as §2
Experiment [12] relates to V79. The experiment in a line: Cytotoxicity of compound was assessed against suspended V79 cells exposed to 1 mM DFMO for 48 hr under hypoxic conditions in clonogenic assay. It is filed as functional, Cricetulus griseus. The method, boiled down: as §1
Experiment [13] relates to V79. The experiment in a line: Cytotoxicity of compound was assessed against suspended V79 cells exposed to 4 uM spermidine under hypoxic conditions in clonogenic assay. Format: functional, Cricetulus griseus. The method, boiled down:
as §1

For `Cl.Cl.Cl.NCCCCN(CCCN)CC(O)Cn1ccnc1[N+](=O)[O-]` (stereo not drawn), the CT50 in [1] is recorded as 2.6 mM; in experiment [2], 1.28 mM; in experiment [3] it was 2.64 mM; in [5], 0.88 mM; in experiment [7] it was 1.15 mM; in experiment [8] it was 1.63 mM. Also, the CT50 in experiment [9] is reported as 0.63 mM; in experiment [12] it was 0.74 mM; in experiment [13], 1.15 mM. Further, the Ratio in [4] amounted to 2.3; in experiment [6], 1.3; in experiment [10] it was 2; in experiment [11] it was 2.2.
